Results pooled from the literature.
Lines come from different studies, so protocols differ.
RET: Proto-oncogene tyrosine-protein kinase receptor Ret (RET, Homo sapiens, UniProt P07949)
RET V804M: Proto-oncogene tyrosine-protein kinase receptor Ret (RET, Homo sapiens, UniProt P07949, V804M)
RET V804L: Proto-oncogene tyrosine-protein kinase receptor Ret (RET, Homo sapiens, UniProt P07949, V804L)
RET K758M: Proto-oncogene tyrosine-protein kinase receptor Ret (RET, Homo sapiens, UniProt P07949, K758M)
RET M918T: Proto-oncogene tyrosine-protein kinase receptor Ret (RET, Homo sapiens, UniProt P07949, M918T)
RET Y791F: Proto-oncogene tyrosine-protein kinase receptor Ret (RET, Homo sapiens, UniProt P07949, Y791F)

| SMILES | target | effect on | action | method | tested at | measurement | result |
| --- | --- | --- | --- | --- | --- | --- | --- |
| COc1ccnn2ncc(-c3ccnc(N(C)C)n3)c12 | RET | binding | – | – | 1 µM | remaining binding | 100% |
| O=C(NS(=O)(=O)c1ccc(NCC2CCOCC2)c([N+](=O)[O-])c1)c1ccc(N2CCN(Cc3ccc(C(F)(F)F)cc3-c3ccc(Cl)cc3)CC2)cc1Oc1cnc2[nH]ccc2c1 | RET V804M | cell-free assay | – | competition with immobilised ligand | 1 µM | remaining binding | 100% |
| CC1CCCN1c1nccc(-c2cnn3ncccc23)n1 (stereo not drawn) | RET V804L | binding | – | – | 1 µM | remaining binding | 85% |
| CO[C@]1(C(=O)N[C@@H](C)c2ccc(-n3cc(F)cn3)nc2)CC[C@H](c2nc(C)cc(Nc3cc(C)[nH]n3)n2)CC1 | RET K758M | thermal stability | – | DSF | 10 µM | ΔTm | 14.2 °C |
| C[C@H]1CCN(c2nccc(-c3cnn4ncccc34)n2)C1 | RET V804M | binding | – | – | 1 µM | remaining binding | 84% |
| Cc1cc(NC(=O)Nc2ccc(F)cc2)cc2sc(NC(=O)c3ccccc3)nc12 | RET | enzyme activity | inhibitor | radiometric | 0.1 µM | remaining activity | 146% |
| C=CC(=O)Nc1cc(Nc2nccc(Nc3cc(Cl)c(F)cc3C(C)(C)O)n2)c(OC)cc1N1CC[C@@H](N(C)C)C1 | RET V804M | enzyme activity | inhibitor | – | 1 µM | inhibition | -6% |
| CCCCN(CCCC)C(=O)CN1C[C@H](c2cc(OC)c3c(c2)OCO3)[C@@H](C(=O)O)[C@@H]1CC(C)(C)CCC | RET V804M | cell-free assay | – | competition with immobilised ligand | 1 µM | remaining binding | 100% |
| O=C1NC(=O)c2cc(Nc3ccc(F)cc3)c(Nc3ccc(F)cc3)cc21 | RET | cell-free assay | – | – | 0.5 µM | remaining signal | 104% |
| CCc1ccccc1C(=O)Nc1n[nH]c2c(C)c(F)c(C3C(C#N)=C(C)N(C)C(C)=C3C#N)cc12 | RET M918T | cell-free assay | – | competition with immobilised ligand | 1 µM | remaining binding | 64% |
| N[C@H]1CCN(c2nccc(-c3cnn4ncccc34)n2)C1 | RET | binding | – | – | 1 µM | remaining binding | 51% |
| CC/C(=N\NC(=O)NCc1cccc(O)c1)c1ccc(O)c(C)c1O | Proto-oncogene tyrosine-protein kinase receptor Ret (RET, Homo sapiens, UniProt P07949, S891A) | enzyme activity | inhibitor | – | 0.1 µM | inhibition | 6.2% |
| Cc1ccc(C(=O)Nc2ccc(CN3CCN(C)CC3)c(C(F)(F)F)c2)cc1C#Cc1cnc2cccnn12 | RET V804M | enzyme activity | – | – | 23.5 nM | remaining activity | 8.4% |
| CC(=O)c1cccc(NC(=O)Cc2csc(NC(=O)Nc3cccc(Cl)c3)n2)c1 | RET | enzyme activity | inhibitor | radiometric | 10 µM | remaining activity | 92.6% |
| COc1cc2ncnc(Nc3ccc(Oc4ccccc4)cc3C)c2cc1OC | RET Y791F | enzyme activity | inhibitor | – | 1 µM | inhibition | 36% |
| COc1cc(-c2cc(-c3ccc(N4CCNCC4)cc3)cnc2N)cc(OC)c1OC | RET Y791F | enzyme activity | inhibitor | – | 1 µM | inhibition | 13% |
| COc1ccc(OC)c(NC(=O)Nc2cc(OC)c3nc(NC(=O)c4ccccc4)sc3c2)c1 | RET | enzyme activity | inhibitor | radiometric | 0.1 µM | remaining activity | 114% |
| C[C@@H]1CN(c2cc(-c3nn(C)c4ccc(OC5(C)CC5)cc34)ncn2)C[C@H](C)O1 | RET V804M | cell-free assay | – | competition with immobilised ligand | 1 µM | remaining binding | 100% |
| Cc1cc(NC(=O)c2cccc3cc(-c4cccc5[nH]nc(N)c45)ccc23)ccc1F | RET V804L | enzyme activity | inhibitor | – | 0.1 µM | activity vs control | 116% |
| N#CCCc1ccc2c(c1)-c1[nH]c3ccc([N+](=O)[O-])cc3c1CC(=O)N2 | RET | cell-free assay | – | – | 0.5 µM | remaining signal | 80.8% |

| SMILES | target | effect on | action | method | tested at | measurement | result |
| --- | --- | --- | --- | --- | --- | --- | --- |
| COc1ccc(CN2C3CC2CN(c2ccc(-c4cc(OCC(C)(C)O)cn5ncc(C#N)c45)cn2)C3)cn1 | RET K758M | thermal stability | – | DSF | 10 µM | ΔTm | 11.9 °C |
| Cc1ccc(C(=O)NCc2ccsc2)cc1C#Cc1cn(C(C)C)c2ncnc(N)c12 | RET | enzyme activity | inhibitor | – | 1 µM | activity vs control | 4% |
| Nc1ncnc2occ(-c3ccc(NC(=O)Nc4cc(C(F)(F)F)ccc4F)cc3)c12 | RET M918T | cell-free assay | – | – | 20 µM | remaining signal | 0% |
| c1cnn2ncc(-c3ccnc(N4CCC45COC5)n3)c2c1 | RET V804L | binding | – | – | 1 µM | remaining binding | 91% |
| COc1ccc(NC(=O)Nc2cc(C)c3nc(NC(=O)c4ccccc4)sc3c2)c(OC)c1 | RET | enzyme activity | inhibitor | radiometric | 0.1 µM | remaining activity | 133% |
| Cc1cc(C)c(-n2ccn3nc(-c4cccnc4)cc23)cc1NC(=O)c1cc(C#N)cc(S(F)(F)(F)(F)F)c1 | RET V804M | cell-free assay | – | competition with immobilised ligand | 0.1 µM | remaining binding | 94.5% |
| Cc1ccc(Nc2nccc(N(C)c3ccc4c(C)n(C)nc4c3)n2)cc1S(N)(=O)=O | RET | cell-free assay | – | – | 0.5 µM | remaining signal | 25.7% |
| COc1cc(NC(=O)Nc2cccc(Br)c2)cc2sc(NC(=O)c3ccccc3)nc12 | RET | enzyme activity | inhibitor | radiometric | 10 µM | remaining activity | 127% |
| CN(CCCC(F)(F)F)c1nccc(-c2cnn3ncccc23)n1 | RET M918T | binding | – | – | 1 µM | remaining binding | 99% |
| CS(=O)(=O)N1CCCC(NC(=O)[C@H](CCC2CCCCC2)NC(=O)c2ccc(CNc3ncnc4c3nnn4-c3ccccc3)cc2)C1 (stereo partly drawn) | RET M918T | cell-free assay | – | competition with immobilised ligand | 0.1 µM | remaining binding | 93% |
| CCc1cccc(NC(=O)c2cc(-c3ccc(OC)c(S(N)(=O)=O)c3)[nH]n2)c1 | RET | enzyme activity | inhibitor | radiometric | 10 µM | remaining activity | 92.5% |
| CCCOc1ccc(OC)c(F)c1C(=O)c1ccc(C(=O)N[C@@H]2CNC[C@H]2NC(=O)c2ccc3[nH]ncc3c2)cc1 | RET V804L | enzyme activity | inhibitor | – | 10 µM | remaining activity | 8% |
| Cc1cccc(NC(=O)CNC(=O)c2ccccc2NS(=O)(=O)c2ccc3[nH]c(=O)[nH]c3c2)c1C | RET | enzyme activity | inhibitor | radiometric | 10 µM | remaining activity | 85.9% |
| COCCOc1nc(-c2ccc(Cl)nc2)nc2c1CN(C(=O)c1ncn3ccccc13)CC2 | RET V804M | cell-free assay | – | competition with immobilised ligand | 0.1 µM | remaining binding | 89% |
| C[C@@H]1CCN(C(=O)CC#N)C[C@@H]1N(C)c1ncnc2[nH]ccc12 | RET | cell-free assay | – | – | 0.5 µM | remaining signal | 92.4% |
| CN(C)c1ncc(F)c(-c2cnn3ncccc23)n1 | RET V804L | binding | – | – | 1 µM | remaining binding | 91% |
| COCC(=O)Nc1cc(C(=O)NCc2ccc(C)c(F)c2)cc2ncn(CCc3ccccc3)c12 | RET | enzyme activity | inhibitor | radiometric | 0.1 µM | remaining activity | 133% |
| CC(C)(O)c1cncc(-c2nc3ccc(F)cc3n2C2CC2)c1 | RET | cell-free assay | – | competition with immobilised ligand | 1 µM | remaining binding | 100% |
| Cc1ccc(NC(=O)c2ccc(C)c(C(F)(F)F)c2)cc1C#Cc1nn(C2CCC(O)CC2)c2ncnc(N)c12 (stereo not drawn) | RET | cell-free assay | – | – | 10 µM | remaining signal | 2% |
